The source made the active and inactive calls. The calls are words filed in the database; no cut-off is given here.

Data set [1] has as its system Radical scavenging activity. The experiment in a line: Antioxidant activity of the compound assessed as DPPH radical scavenging activity at 50 uM. The format is functional. An outline of the steps:
(§1)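 Scavenging of the DPPH radical read by absorbance at 520 nm. % scavenging = (A_blank − A_sample)/A_blank × 100. Scavenging also followed at 0.5, 1, 2, 4, 6, 12 and 24 h. Three independent experiments, mean ± SD, one-way ANOVA.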
For orientation: DPPH is a stable violet radical that fades when it is reduced.

Data set [2] can be described thus: Antioxidant activity of the compound assessed as phosphate/Mo5 complex formation at 6.25 to 100 uM after 90 mins. The format is functional. Put shortly:
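Phosphomolybdenum method: compound incubated with 0.6 M H2SO4, 28 mM sodium phosphate and 4 mM ammonium molybdate at 95 °C for 90 min. After cooling to room temperature, absorbance read at 695 nm against a blank. Result expressed as vitamin C equivalent; three independent experiments, mean ± SD.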

Data set [3] is described as follows: Antioxidant activity of the compound in phosphate buffer at pH 6.6 assessed as potassium ferric cyanide ion reducing activity at 6.25 to 100 uM after 20 mins. It is filed as functional. Details: scale not given: the % may be the effect or the level left. An outline of the steps:
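Ferricyanide reducing power: sample in 0.2 M phosphate buffer, pH 6.6, incubated with 1% w/v potassium ferricyanide at 50 °C for 20 min. Reducing effect expressed relative to vitamin C; three independent experiments, mean ± SD.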

A short description of data set [4]: Ratio of alpha-tocopherol IC50 to compound IC50 for antioxidant activity of the compound assessed as DPPH radical scavenging activity.
In data set [5] the test system is Radical scavenging activity. The experiment in a line: Antioxidant activity of the compound assessed as DPPH radical scavenging activity. The format is functional. Put shortly:
as §1

The test system of data set [6] is RAW264.7. The experiment in a line: Cytotoxicity against mouse RAW264.7 cells up to 100 uM after 24 hrs by MTT assay. The format is cell-based. The settings on record: raw264.7, 24 h. An outline of the steps: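 RAW 264.7 cells (DMEM, 10% FBS, 2 mM glutamine, penicillin/streptomycin; 37 °C, 5% CO2) seeded at 1 × 10^4 cells/well. After 24 h, treated with a range of compound concentrations for 24 h. MTT (1 mg/mL) added for 4 h, formazan dissolved in DMSO, absorbance read at 540 nm.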

The test system of data set [7] is RAW264.7. The experiment in a line: Antioxidant activity in mouse RAW264.7 cells assessed as inhibition of H2O2-induced intracellular ROS formation after 30 mins in dark prior to H2O2 challenge measured after 30 mins post H2O2 challenge by H2DCF-DA based flow cytometry. The format is functional, cell-based. An outline of the steps: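 RAW 264.7 cells grown in DMEM/10% FBS at 37 °C, 5% CO2. Loaded with 20 µM H2DCF-DA in HBSS for 30 min, then compound (50 and 100 µM) in HBSS for 30 min at 37 °C in the dark. H2O2 challenge for 30 min, cells scraped and filtered, flow cytometry at 488 nm excitation. Geometric mean fluorescence reported; three independent experiments, mean ± SD.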
(In flow cytometry, cells or beads pass a laser one at a time.)

Regarding `COc1cc([C@H]2N[C@@H](c3ccc(O)c(OC)c3)[C@H]3CCC[C@H]2C3=O)ccc1O`, the Activity was determined as 80% in data set [1], 56.8% in data set [2] and 116% in data set [3].
For `O=C1[C@@H]2CCC[C@@H]1[C@H](c1ccc(O)c(O)c1)N[C@@H]2c1ccc(O)c(O)c1`, the Ratio IC50 in data set [4] was 1. Further, the IC50 in data set [5] worked out at 26.1 µM. The Activity result is “Non-toxic” in the data set on RAW264.7 [6], 80% in data set [1], 62.3% in data set [2] and 163% in data set [3]. For the same molecule, the inhibition entry with RAW264.7 [7] was “Dose-dependent effect”.
Take `O=C1O[C@H]([C@@H](O)CO)C(O)=C1O`: the outcome in data set [1] and in data set [3] was Active.
As for `COc1cc(/C=C/C(=O)CC(=O)/C=C/c2ccc(O)c(OC)c2)ccc1O` [CURCUMIN], the IC50 in data set [5] was determined as 35.1 µM.
Regarding `Oc1ccccc1O` [CATECHOL], the IC50 in data set [5] came out at 36 µM.
With `Cc1c(C)c2c(c(C)c1O)CC[C@@](C)(CCC[C@H](C)CCC[C@H](C)CCCC(C)C)O2` [ALPHA-TOCOPHEROL], in data set [5], the IC50 is 59 µM. Moreover, the result in data set [1] was Active.

For orientation: IC50 means the midpoint of a concentration-inhibition curve.

The values are drawn from ChEMBL document CHEMBL2150890, “Antioxidant properties of Mannich bases” (Bioorg Med Chem Lett, 2012).
